Results reported in paper PMC6645658 (ACS Omega, 2017).

Experiment: In vivo rat BBB penetration
How it was run: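 Rats were dosed iv, and plasma and brain tissue were sampled at 0.25 h after dosing. Plasma concentration is in ng/mL and brain concentration in ng/g. Kp-unbound was derived using the unbound fractions measured in rat plasma and rat brain tissue, and was used to judge blood-brain barrier penetration.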

## COc1ccsc1CNCC[C@@]1(c2ccccn2)CCOC2(CCCC2)C1 [TRV130, [(3-methoxythiophen-2-yl)methyl]({2-[(9R)-9-(pyridine-2yl)-6-oxaspiro-[4,5]decan-9-yl]ethyl})amine]
brain, iv
  concentration at 0.25 h: 315 ng/g
brain/plasma, intravenous
  Kp at 0.25 h: 0.936
